ChEMBL document CHEMBL1126086, “Structure-activity studies of potassium channel opening in pinacidil-type cyanoguanidines, nitroethenediamines, thioureas, and ureas” (J Med Chem, 1992)

Tests used:
[1] = species: Rattus norvegicus; assay: Concentration required to cause 15% increase in [86Rb+] efflux from rat portal vein.; type: functional
Procedure, shortened: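 Rat portal vein, opened lengthwise, tension 500 mg, equilibrated 30 min in HEPES-buffered PSS (95% O2/5% CO2, 32 °C, pH 7.4), then loaded 80 min with 86RbCl (5 µCi/mL). Perfusate collected every 2 min; rate constant k from released vs. remaining tissue activity. Drug effect = peak k during application vs. basal k (6–10 min prior), as Δk %; n = 4–6.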

[2] = Ionisation constant (pKa1) due to protonation of the pyridyl ring; type: physicochemical; settings: read-out: pKa1
[3] = Ionisation constant (pKa2) due to […]; type: physicochemical; settings: read-out: pKa2
[4] = species: Rattus norvegicus; assay: Concentration required to cause 50% inhibition of spontaneous activity in rat portal vein; type: functional; settings: for IC50: Rattus norvegicus
[5] = Ionisation constant (pKa2)

SMILES | pEC15 [1] | pKa [2] | pKa [3] | IC50 [4] [µM] | Log IC50 [4] | pKa2 [5]
CCC(C)(C)/N=C(\NC#N)Nc1cccnc1 | 7.4 | 2.61 | 12.2 | 0.002 | – | –
C[C@@H](/N=C(/S)Nc1ccncc1)C(C)(C)C.Cl | 4 | – | – | – | – | –
C[C@H](/N=C(/S)Nc1ccncc1)C(C)(C)C.Cl | 4 | 4.89 | 13 | 0.316 | – | –
C[C@@H](/N=C(/NC#N)Nc1cccnc1)C(C)(C)C | – | – | – | – | -7 | –
COc1cncc(N/C(=C/[N+](=O)[O-])N[C@H](C)C(C)(C)C)c1 | 4 | – | – | 1.58 | – | –
C[C@@H](N/C(=C\[N+](=O)[O-])Nc1cccnc1)C(C)(C)C | 3.8 | – | – | – | -6 | –
COc1cncc(N/C(=C/[N+](=O)[O-])N[C@@H](C)C(C)(C)C)c1 | 6.5 | 1.86 | 6.5 | 0.0158 | – | –
C[C@H](N/C(=N/c1ccncc1)NC#N)C(C)(C)C | 4.4 | – | – | 0.776 | – | –
CC1(C)CSC(Nc2cccnc2)=N1 | – | – | – | 31.6 | – | –
CC(C)(C)CN/C(=C\[N+](=O)[O-])Nc1cccnc1 | 4 | – | – | 1 | – | 8.86
CC(C)N/C(=C\[N+](=O)[O-])Nc1cccnc1 | <3.5 | – | – | 31.6 | – | –
CC1(C)CN=C(Nc2cccnc2)N1 | – | – | 8.2 | > 10 | – | –
CC(C)(C)C1CSC(Nc2cccnc2)=N1 (centres undefined) | – | 3.89 | – | 20 | – | –
CC(C)(C)/N=C(\Cc1cccnc1)NC#N | 3.5 | 2.71 | > 14 | 5.01 | – | –
C[C@@H](N/C(=N/c1ccncc1)NC#N)C(C)(C)C | 5.9 | – | – | 0.0339 | – | –
CC(N/C(=C\[N+](=O)[O-])Nc1cccc(C#N)c1)C(C)(C)C (centres undefined) | 4 | – | 8.88 | 0.316 | – | –
CC(C)(C)CNC(=O)Nc1ccncc1.Cl | 3.3 | 5.46 | > 14 | 3.16 | – | –
CC(N/C(=C\[N+](=O)[O-])Nc1cccnc1)C(C)(C)C (centres undefined) | 5.5 | 2.28 | 9.03 | 0.0316 | – | –
CC(C)(C)C/N=C(/S)Nc1cccnc1 | 5 | 3.08 | 13.1 | 0.2 | – | –

SMILES | pEC15 [1] | pKa [2] | pKa [3] | IC50 [4] [µM] | Log IC50 [4] | pKa2 [5]
CC(C)(C)c1csc(Nc2cccnc2)n1 | – | 3.57 | – | 1 | – | –
CC(C)(C)C1CN=C(Nc2cccnc2)N1 (centres undefined) | – | 2.03 | 8.1 | 3.16 | – | –
CC(C)(C)/N=C(/NC#N)Nc1cccnc1 | 6.1 | – | – | 0.0126 | – | –
CC(C)(C)CN/C(=C\[N+](=O)[O-])Nc1ccncc1 | <3.5 | – | – | 10 | – | –
CC(/N=C(/NC#N)Nc1cccnc1)C(C)(C)C (centres undefined) | 6.3 | 2.7 | 12 | – | – | –
CCC(C)(C)/N=C(/S)Nc1cccnc1 | 5.2 | – | – | 0.2 | – | –
CC(/N=C(/S)Nc1cccnc1)C(C)(C)C (centres undefined) | 5.7 | 2.97 | 13.2 | 0.0501 | – | –
CC(C)(C)CNC(=O)Nc1cccnc1 | 4 | 3.74 | > 14 | 2 | – | –
CC(C)(C)C(CO)/N=C(/S)Nc1cccnc1 (centres undefined) | <3.5 | – | – | 3.16 | – | –
CC(C)(C)C/C(=N/c1cccnc1)NC#N | 4.3 | 2.23 | 11.3 | – | – | –
CC(C)(C)CN/C(=C\[N+](=O)[O-])NCc1cccnc1 | <3.5 | – | – | 20 | – | –
CCC(C)N1CCN=C1Nc1cccnc1 (centres undefined) | <3 | – | – | 100 | – | –
CC(C)(C)CCN/C(=C\[N+](=O)[O-])Nc1cccnc1 | 3.5 | – | – | 2 | – | –
CC(C)(C)C/N=C(/NC#N)Nc1cccnc1 | 5.5 | 2.83 | 11.8 | 0.1 | – | –
CC(N/C(=C\[N+](=O)[O-])Nc1ccncc1)C(C)(C)C (centres undefined) | 3.3 | – | – | 1 | – | –
O=[N+]([O-])/C=C(/Nc1cccnc1)NC1CCCCC1 | 3.5 | – | – | 3.16 | – | –
CC(/N=C(/NC#N)Nc1cccnc1)C(C)(C)C (single isomer, unassigned) | – | – | – | – | -5.2 | –
CC(N/C(=C\[N+](=O)[O-])Nc1cccnc1)C(C)(C)C (single isomer, unassigned) | 5.8 | – | – | – | -8 | –
CC(N/C(=N\C#N)Nc1ccncc1)C(C)(C)C (centres undefined) [PINACIDIL ANHYDROUS] | 5.7 | 4.81 | 11.3 | 0.0631 | – | –
